Data reported in PMC4397581 (Nature chemical biology, 2015).

Assays:
[1] = test system: human neutrophils; assay: Human NET assay; format: cell-based; details: S. aureus, 5 bacteria per neutrophil, versus vehicle
In short: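 S. aureus was grown 20 h shaking in LB at 37 °C, washed in ice-cold PBS and added at 5× MOI for 3 h at 37 °C. Cells were fixed in 2% PFA and stained with Hoechst 33342. Confocal imaging was used, with algorithmic classification as lobulated, delobulated or diffused NETs, from 60 fields across 3 wells per treatment.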

[2] = test system: mouse neutrophils; assay: Mouse NET assay; format: cell-based; details: 10 µM pre-treatment, ionomycin
In short: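 Mouse peripheral blood neutrophils were isolated by density centrifugation plus hypotonic lysis (>90% pure). They were settled 15 min on uncoated glass-bottom wells in RPMI/10 mM HEPES at 37 °C, given compound or vehicle for 20 min, then stimulated with 4 µM ionomycin for 2 h at 37 °C. Cells were fixed in 2% PFA overnight at 4 °C, permeabilised, blocked, and stained with anti-citrullinated H3 (0.3 µg/mL, overnight 4 °C), a fluorescent secondary and Hoechst 33342. Fluorescence microscopy was used for blinded scoring of H3Cit+ cells and spread NETs by nuclear morphology.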

[3] = test system: histone deacetylases 1–11; assay: Histone deacetylase selectivity; format: biochemical; details: for inhibition of histone deacetylases 1–11: at 100 µM; for Activation of HDACs: up to 100 µM
[4] = test system: panel of 50 unrelated proteins; assay: Off-target panel
[5] = molecular target: PAD4 (Homo sapiens, UniProt Q9UM07); assay: PAD4 FP binding assay; details: 10 nM GSK215, mean of replicates
PAD4, sequence (Q9UM07 whole entry): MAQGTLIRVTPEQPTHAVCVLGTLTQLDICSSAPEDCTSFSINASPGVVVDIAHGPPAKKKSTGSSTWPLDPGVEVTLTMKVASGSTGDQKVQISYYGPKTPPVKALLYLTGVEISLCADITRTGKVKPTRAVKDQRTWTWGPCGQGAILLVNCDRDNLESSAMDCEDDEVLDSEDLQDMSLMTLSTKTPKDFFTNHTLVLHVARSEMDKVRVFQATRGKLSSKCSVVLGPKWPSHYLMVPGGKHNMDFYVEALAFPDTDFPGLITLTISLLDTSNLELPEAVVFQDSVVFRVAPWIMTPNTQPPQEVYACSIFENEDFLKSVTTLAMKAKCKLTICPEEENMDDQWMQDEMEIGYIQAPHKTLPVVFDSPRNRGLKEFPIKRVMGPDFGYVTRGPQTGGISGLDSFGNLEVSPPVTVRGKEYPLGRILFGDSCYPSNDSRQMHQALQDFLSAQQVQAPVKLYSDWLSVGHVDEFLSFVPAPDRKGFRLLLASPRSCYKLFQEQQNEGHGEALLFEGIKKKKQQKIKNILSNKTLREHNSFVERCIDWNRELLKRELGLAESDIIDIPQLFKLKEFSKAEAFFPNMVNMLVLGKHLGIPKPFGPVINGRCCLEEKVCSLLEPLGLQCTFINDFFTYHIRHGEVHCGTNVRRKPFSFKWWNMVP

Row | Structure (SMILES) | Diffused NETs [1] | Histone H3 citrullination [2] | NET formation [2] | inhibition of histone deacetylases 1–11 [3] [%] | Activation of HDACs [3] | Off-target activity against a panel of 50 unrelated proteins [4] | IC50 ([5]; PAD4 FP Binding Assay IC50, 0 mM Ca, 0 mM Ca) [nM] | IC50 ([5]; PAD4 FP Binding Assay IC50, 2 mM Ca, 2 mM Ca) [nM]
1 | CCn1c(-c2nc3ccc(C(=O)N4CCCC(N)C4)cc3n2C)cc2ccccc21 (centres unmarked) [GSK106, (3-Aminopiperidin-1-yl)(2-(1-ethyl-1H–indol-2-yl)-1-methyl-1H-benzo[d]imidazol-6-yl)methanone] | ineffective | ineffective | ineffective | – | – | – | – | –
2 | CCn1c(-c2nc3cc(C(=O)N4CCC[C@@H](N)C4)cc(OC)c3n2C)cc2cccnc21 [GSK199, (R)-(3-Aminopiperidin-1-yl)(2-(1-ethyl-1H-pyrrolo[2,3-b]pyridin-2-yl)-7-methoxy-1-methyl-1H-benzo[d]imidazol-5-yl)methanone] | less marked inhibition | produced the same effect | produced the same effect | < 50 | partial activation of HDACs 1 and 8 at high concentrations | negligible off-target activity | 200 | 1000
3 | COc1cc(C(=O)N2CC[C@@H](O)[C@@H](N)C2)cc2nc(-c3cc4ccccc4n3CC3CC3)n(C)c12 [GSK484, ((3S,4R)-3-Amino-4-hydroxypiperidin-1-yl)(2-(1-(cyclopropylmethyl)-1H-indol-2-yl)-7-methoxy-1-methyl-1H-benzo[d]imidazol-5-yl)methanone] | clear, statistically-significant reduction | dramatically diminished | dramatically diminished | < 50 | no activation across HDACs 1–11 | negligible off-target activity | – | –
